MrgX1 antag: human MrgX1 receptor antagonism, primary screen; B-score at 10 µM; MRGX1-HEK293 calcium flux, Fluo-4, BAM8-22 antagonism; active compounds read low; AID 588676; actives 1.3% (n = 310,000);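 active = calcium-response B-score plate-corrected more than 3 library SD below zero, starting fluorescence within 5 deviations, no agonist response on first addition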;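 note: peak minus trough fluorescence over baseline after final BAM8-22 challenge near maximal dose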
Target sequence (Q96LB2 whole entry, looked up): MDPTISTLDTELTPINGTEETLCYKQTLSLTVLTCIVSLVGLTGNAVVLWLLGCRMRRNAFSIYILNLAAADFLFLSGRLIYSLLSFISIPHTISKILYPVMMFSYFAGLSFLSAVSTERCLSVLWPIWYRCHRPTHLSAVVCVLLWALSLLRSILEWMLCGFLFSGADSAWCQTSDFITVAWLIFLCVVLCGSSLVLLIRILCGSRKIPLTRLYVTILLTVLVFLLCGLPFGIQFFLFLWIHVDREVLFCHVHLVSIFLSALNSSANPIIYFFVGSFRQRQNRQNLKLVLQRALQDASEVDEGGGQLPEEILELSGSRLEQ
RGS4 block: human RGS4 inhibition; HEK293 M3R/RGS4 inducible, Fluo-4 calcium flux; active compounds read high; triggered by carbachol at its EC20; AID 463165; B-score at 10 µM; P49798; actives 0.45% (n = 310,000);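 active = B-score, a plate-corrected calcium signal, over three deviations above library mean, with baseline fluorescence within five deviations of library mean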;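 note: RGS4 expression induced by doxycycline in cells with stable M3 receptor; B-score is computed from the integrated fluorescence ratio over baseline after carbachol; higher B-score means a larger calcium signal and so more RGS4 inhibition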
Target sequence (P49798 whole entry, looked up): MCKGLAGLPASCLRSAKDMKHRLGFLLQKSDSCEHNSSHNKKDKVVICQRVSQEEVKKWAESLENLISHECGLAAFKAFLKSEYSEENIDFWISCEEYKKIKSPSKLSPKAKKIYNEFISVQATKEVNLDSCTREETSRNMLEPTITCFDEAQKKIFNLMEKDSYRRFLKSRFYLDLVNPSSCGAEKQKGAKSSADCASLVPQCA
Hep lipid drop: modulators of hepatic lipid droplet formation; AML12 mouse hepatocytes, oleate lipid droplets, BODIPY imaging; AID 1656; inhibition, % at 6.5 µM; actives 0.4% (n = 240,000);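 active = lipid droplet intensity inhibited by at least 50%, with more than 500 cells counted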
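System: AML12 hepatocytes (mouse). Probe or stimulus: oleic acid at 100 µM to induce lipid droplet formation. Times: overnight treatment with compound plus oleate. Detection: Image-based BODIPY and DAPI two-channel analysis. Evaluation: percent inhibition of filter-corrected integrated lipid droplet intensity per well.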
RGS4 act: potentiators or activators of RGS4; HEK293 M3R/inducible RGS4, carbachol calcium flux Fluo4; active compounds read low; B-score at 10 µM; actives 0.92% (n = 310,000); AID 463111;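 active = B-score of the integrated calcium signal more than 4 SD below the library mean, with starting fluorescence not abnormally high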;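 note: negative B-score means reduced calcium response which marks RGS4 activation or potentiation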
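Also added: carbachol at ECmax as muscarinic agonist stimulus; Assay system: HEK293 cells with stable M3R and inducible RGS4; Timing: overnight RGS4 induction, 30 min dye load 37 °C, 20 min compound RT; Measured by: Fluo4-AM (2 µM) calcium-flux fluorescence, kinetic read.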
MrgX1 allo act: human MrgX1 positive allosteric modulation, primary screen. AID 588675. Q96LB2. B-score at 10 µM. actives 0.63% (n = 310,000). MrgX1-HEK293, Fluo-4 calcium flux, FDSS; active compounds read high;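 active = plate-corrected calcium response at least 3 library SD above typical, normal starting fluorescence, not activating the receptor alone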;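 note: compound read alongside a low EC10 to EC30 dose of BAM8-22 agonist; peak minus trough fluorescence over baseline measured at the second addition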
MrgX1 ag: agonists of human MrgX1 receptor. Q96LB2. MrgX1-HEK293 cells, Fluo-4 calcium fluorescence, agonist mode; active compounds read high. B-score at 10 µM. actives 0.44% (n = 310,000);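 active = calcium response B-score plate-corrected fluorescence ratio at least 3 library SD, with starting fluorescence B-score inside 5 SD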
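System – MrgX1-expressing HEK293 cells · Incubation – cells plated overnight, dye loaded 0.5 h 37 °C, 0.5 h room temperature · Technique – kinetic Fluo-4 NW fluorescence of intracellular calcium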
MrgX1 antag conf: reconfirmed antagonist of human MrgX1 receptor signaling | shares compounds with MrgX1 antag | MrgX1-HEK293, BAM8-22 calcium flux, Fluo-4; active compounds read low | remaining BAM8-22 calcium response % of control (active compounds read low), % at 10 µM | actives 19% (n = 2,300) | AID 602420;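 active = remaining agonist calcium response no higher than 100% minus 3 SD of agonist-only control wells, with starting fluorescence near control levels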;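 note: agonist BAM8-22 given at a near maximal EC90 to ECmax level; peak minus minimum fluorescence divided by baseline after agonist addition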
HEK293 Ca flux: counter-screen for MrgX1 antagonists: effect in parental HEK293 cells; shares compounds with MrgX1 antag; Fluo-4 calcium fluorescence, FDSS; fluorescence ratio F(max-min)/F0 at 10 µM; actives 2% (n = 4,000); AID 624111;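 active = duplicate-averaged calcium fluorescence ratio at least three times the standard deviation of buffer wells, a nonspecific response in parental cells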
HEK293 Ca counter: MrgX1 allosteric activator counter-screen hit in parental HEK293 cells; parental HEK293 calcium flux, Fluo-4 fluorescence ratio; active compounds read high; fluorescence ratio F(max-min)/F0 at 10 µM; actives 0.4% (n = 4,000); AID 624114; shares compounds with MrgX1 antag;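 active = calcium fluorescence ratio, averaged over duplicates, at least 3 SD of the buffer-well ratio, meaning a nonspecific response in receptor-free cells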;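 note: untransfected parental HEK293 lacking MrgX1 used as counterscreen for MrgX1 allosteric activators; fluorescence change taken during the second addition on a kinetic imager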
HEK293 Ca cntr2: activity in parental HEK293 cells lacking MrgX1 receptor; shares compounds with MrgX1 antag; Fluo-4 calcium fluorescence (FDSS); active compounds read high; fluorescence ratio F(max-min)/F0 at 10 µM; actives 8.7% (n = 4,000); AID 624115;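 active = calcium fluorescence ratio at least three times the spread of buffer wells, meaning a non-specific response in parental cells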
* hit, by the source's call; i = inactive; · = no result shown. Rows were chosen to be rich in hits. Some 3.8% of all compounds tested hit in one or more screens of this group.

SMILES | MrgX1 antag | RGS4 block | Hep lipid drop | RGS4 act | MrgX1 allo act | MrgX1 ag | MrgX1 antag conf | HEK293 Ca flux | HEK293 Ca counter | HEK293 Ca cntr2
CCC(CC)c1nnc(NC(=O)c2ccc(N3CCCC3=O)cc2)s1 | -4.9* | i | · | i | i | i | i | i | i | i
Cc1cc(=O)oc2c(C)c(OC(C)C(=O)NC(Cc3c[nH]c4ccc(O)cc34)C(=O)O)ccc12 (stereo not drawn) | -5.5* | i | · | i | i | i | i | i | i | i
CN1CCC(C2(O)c3ccccc3CSc3sccc32)CC1 (stereo not drawn) | i | · | -11 | · | i | i | · | · | · | ·
CCOc1ncccc1C(=O)OCC(=O)NCc1ccc2c(c1)OCO2 | -4.9* | i | -2 | i | i | i | i | i | i | i
COc1ccc(-c2csc(NC(=O)c3ccccc3Br)c2C(=O)O)cc1 | i | i | -1 | i | i | i | · | · | · | ·
COc1ccc(-c2oc(NC(=O)CSc3ncn[nH]3)c(C#N)c2-c2ccc(OC)cc2)cc1 | i | i | · | i | i | i | · | · | · | ·
O=C(CCS(=O)(=O)Cc1ccccc1)NC1CCCCC1 | -4.9* | i | 0 | i | i | i | i | i | i | i
CNS(=O)(=O)c1ccc(NC(=O)Nc2cccc(F)c2)cc1 | i | i | 13 | i | i | i | · | · | · | ·
COc1ccc(S(=O)(=O)NCC2CCCO2)cc1NC(=O)c1ccc(Cl)cc1 (stereo not drawn) | i | i | · | i | i | i | · | · | · | ·
C=CCN(C(=O)c1ccccn1)C(C(=O)NCc1ccccc1)c1ccccc1F (stereo not drawn) | i | i | 1 | i | i | i | · | · | · | ·
O=C(COc1ccccc1)NNC(=S)NC(=O)c1ccccc1 | i | i | 0 | i | i | i | · | · | · | ·
COc1ccc(OC)c(S(=O)(=O)N2CCCC(C(=O)NCc3ccncc3)C2)c1 (stereo not drawn) | i | i | -1 | i | i | i | · | · | · | ·
Nc1nnc(SCc2cc3c(cc2Cl)OCO3)s1 | -6.3* | i | -14 | i | i | i | i | i | i | i
CC(C)CCNc1nc(N)c([N+](=O)[O-])c(NCCO)n1 | i | i | -21 | i | i | i | · | · | · | ·
COc1ccc(S(=O)(=O)N(CC(=O)O)c2ccccc2)cc1 | i | i | · | i | i | i | · | · | · | ·
O=C(CNS(=O)(=O)c1ccc([N+](=O)[O-])cc1)N/N=C/c1ccc(O)cc1O | -13* | i | 1 | i | i | i | 40%* | i | 63* | i
CC(=O)Nc1ccc(NC(=O)CCc2nc3sc4c(c3c(=O)[nH]2)CCCC4)cc1 | -4.6* | i | · | i | i | i | i | i | i | i
COc1ccc(-c2nc(/C=C3\C(C)=Nc4ccccc43)c(O)o2)cc1 | -4.8* | i | 1 | i | i | i | 59%* | i | i | i
CC1=Nc2ccccc2/C1=C/c1nc(-c2ccc(C)s2)oc1O | -6.1* | i | -17 | i | i | i | 57%* | i | i | i
Cc1ccccc1-n1nc(C)c(N=O)c1N | i | i | -12 | i | i | i | · | · | · | ·
Cc1cc2ccccc2n1CCNC(=O)C1CC1 | -6* | i | -5 | i | i | i | i | i | i | i
CC(=O)Nc1ccc(Nc2ccc3c4c(cc(=O)n3C)-c3ccccc3C(=O)c24)cc1 | i | i | 4 | i | i | i | · | · | · | ·
Cc1ccc2[nH]c(=O)c(CN(CCN3CCOCC3)C(=O)Nc3ccc(F)cc3)cc2c1 | -5.2* | i | · | i | i | i | i | i | i | i
CC(Oc1cccc(F)c1)c1ccnc2nc(/N=C/N(C)C)nn12 (stereo not drawn) | i | i | -16 | i | i | i | · | · | · | ·
CC(=O)Nc1cccc(NC(=O)Nc2cccc(Cl)c2C)c1 | -5.5* | i | 15 | i | i | i | i | i | i | i
SMILES | MrgX1 antag | RGS4 block | Hep lipid drop | RGS4 act | MrgX1 allo act | MrgX1 ag | MrgX1 antag conf | HEK293 Ca flux | HEK293 Ca counter | HEK293 Ca cntr2
O=C(NCCc1ccccc1)NC1CCCCC1 | -4.8* | i | 7 | i | i | i | i | i | i | i
O=C(COc1ccc(Br)cc1)Nc1ccc(C(=O)Nc2ccccc2C(=O)O)cc1 | -7.1* | i | -13 | i | i | i | i | i | i | i
CCCCCOc1ccc(Br)cc1CSC(=N)N | · | i | -9 | i | · | · | · | · | · | ·
Cc1ccc2c(c1)COc1c3ccc(C(=O)N[C@@H](CO)C(C)C)cc3nn1-2 | -5.7* | i | · | i | i | i | i | i | i | i
O=C(O)CCc1ccc(-c2cccs2)n1-c1ccc(C(=O)O)cc1 | -4.7* | i | · | i | i | i | i | i | i | i
O=C(CCC1CCCC1)NCCCN1CCOCC1 | -6.9* | i | -2 | i | i | i | i | i | i | i
COc1ccccc1N1CCN(C(=O)CSc2nc3ncnc(N)c3[nH]2)CC1 | i | i | -6 | i | i | i | · | · | · | ·
CCC(Sc1ncccc1C(=O)O)C(=O)N1CCOCC1 (stereo not drawn) | -6.8* | i | · | i | i | i | 80%* | i | i | i
Cc1ccccc1OCCNC(=O)CNC(=O)c1ccccc1O | i | i | 3 | i | i | i | · | · | · | ·

Screens: PubChem BioAssay, several laboratories
